Laboratory results published in ChEMBL document CHEMBL4385599, “Neutral sphingomyelinase 2 inhibitors based on the 4-(1H-imidazol-2-yl)-2,6-dialkoxyphenol scaffold” (Eur J Med Chem, 2019).

What was measured:
[1] = Selectivity index, ratio of IC50 for horseradish peroxidase to IC50 for Inhibition of human recombinant nSMase expressed in HEK293 cells; assay type: cell-based
[2] = organism: Homo sapiens; experiment: Selectivity index, ratio of IC50 for choline oxidase (unknown origin) to IC50 for Inhibition of human recombinant nSMase expressed in HEK293 cells; assay type: cell-based
[3] = molecular target: T1, Sphingomyelin phosphodiesterase 3 (Homo sapiens, UniProt Q9NY59); experiment: Inhibition of human recombinant nSMase expressed in HEK293 cells using sphingomyelin as substrate by alkaline phosphatase, choline oxidase and horseradish peroxidase dependent H2O2 detection based fluorescence coupled assay
T1 sequence (Q9NY59 whole entry): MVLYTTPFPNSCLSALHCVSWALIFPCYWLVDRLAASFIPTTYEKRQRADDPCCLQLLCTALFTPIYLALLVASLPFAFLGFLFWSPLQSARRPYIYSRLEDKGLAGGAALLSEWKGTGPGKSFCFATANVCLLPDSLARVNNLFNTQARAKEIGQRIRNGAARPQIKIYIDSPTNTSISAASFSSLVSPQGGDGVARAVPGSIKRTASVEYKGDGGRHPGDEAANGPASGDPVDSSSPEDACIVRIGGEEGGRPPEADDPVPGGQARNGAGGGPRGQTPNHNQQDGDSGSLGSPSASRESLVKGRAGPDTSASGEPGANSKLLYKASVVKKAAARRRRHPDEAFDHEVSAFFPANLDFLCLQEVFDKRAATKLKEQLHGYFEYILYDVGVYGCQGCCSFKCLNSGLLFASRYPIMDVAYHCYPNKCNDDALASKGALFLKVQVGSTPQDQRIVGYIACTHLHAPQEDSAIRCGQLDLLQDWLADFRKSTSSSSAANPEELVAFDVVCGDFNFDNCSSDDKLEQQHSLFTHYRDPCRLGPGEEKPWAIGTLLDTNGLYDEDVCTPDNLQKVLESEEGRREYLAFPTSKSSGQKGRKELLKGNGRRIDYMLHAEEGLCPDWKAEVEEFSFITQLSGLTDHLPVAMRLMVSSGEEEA
How it was run: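 Fluorescence-based coupled assay with human recombinant nSMase2, alkaline phosphatase and choline oxidase; IC50 values are mean ± SD of at least three experiments.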

[4] = organism: Homo sapiens; experiment: Selectivity index, ratio of IC50 for alkaline phosphatase (unknown origin) to IC50 for Inhibition of human recombinant nSMase expressed in HEK293 cells; assay type: cell-based
[5] = Metabolic stability in mouse liver microsomes assessed as parent compound remaining in presence of UDPGA at 5 uM measured after 1 hr by LC/MS/MS method; assay type: ADME, Microsome
How it was run: (§1)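 Glucuronidation: compound in 50 mM Tris-HCl pH 7.5 with microsomes 0.5 mg/mL, 8 mM MgCl2, 25 μg/mL alamethicin, preincubated at 37 °C; started with UDPGA 2 mM final, triplicate; 60 min; quenched with cold acetonitrile plus internal standard; parent remaining by LC/MS/MS; cofactor-free controls.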

[6] = Metabolic stability in mouse liver microsomes assessed as parent compound remaining at 5 uM in presence of NADPH regenerating system measured after 1 hr by LC/MS/MS method; assay type: ADME, Microsome
[7] = Metabolic stability in human liver microsomes assessed as parent compound remaining at 5 uM in presence of NADPH regenerating system measured after 1 hr by LC/MS/MS method; assay type: ADME, Microsome
[8] = Drug level in CD-1 mouse treated with at 10 mg/kg, po 4-(4,5-Diisopropyl-1H-imidazol-2-yl)-2,6-dimethoxyphenol hydrochloride assessed as compound formation measured after 2 hrs by UPLC and LC-MS/MS analysis; assay type: ADME, organism-based; conditions: in vivo
How it was run: (§2)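 Male CD-1 mice (25–30 g), single oral gavage 10 mg/kg in 5% DMSO, 5% polysorbate 80, 90% saline; 3 mice per time point, sacrificed at 0.5 and 2 h. Cardiac blood into heparin, plasma by centrifugation; brains flash frozen. Acetonitrile extraction with losartan internal standard; quantified by UPLC–LC-MS/MS against calibration curves in naïve plasma/brain matrix.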

[9] = Ratio of drug level in brain to plasma in CD-1 mouse at 10 mg/kg, po measured after 2 hrs by UPLC and LC-MS/MS analysis; assay type: ADME, organism-based; how it was run: as §2
[10] = Metabolic stability in human liver microsomes assessed as parent compound remaining in presence of UDPGA at 5 uM measured after 1 hr by LC/MS/MS method; assay type: ADME, Microsome; how it was run: as §1
[11] = molecular target: T2, Sphingomyelin phosphodiesterase 3 (Rattus norvegicus, UniProt O35049); experiment: Inhibition of rat brain neutral sphingomyelinase pre-incubated for 30 mins before p-nitrophenyl/phosphorylcholine substrate addition by spectrophotometry
T2 sequence (O35049 whole entry): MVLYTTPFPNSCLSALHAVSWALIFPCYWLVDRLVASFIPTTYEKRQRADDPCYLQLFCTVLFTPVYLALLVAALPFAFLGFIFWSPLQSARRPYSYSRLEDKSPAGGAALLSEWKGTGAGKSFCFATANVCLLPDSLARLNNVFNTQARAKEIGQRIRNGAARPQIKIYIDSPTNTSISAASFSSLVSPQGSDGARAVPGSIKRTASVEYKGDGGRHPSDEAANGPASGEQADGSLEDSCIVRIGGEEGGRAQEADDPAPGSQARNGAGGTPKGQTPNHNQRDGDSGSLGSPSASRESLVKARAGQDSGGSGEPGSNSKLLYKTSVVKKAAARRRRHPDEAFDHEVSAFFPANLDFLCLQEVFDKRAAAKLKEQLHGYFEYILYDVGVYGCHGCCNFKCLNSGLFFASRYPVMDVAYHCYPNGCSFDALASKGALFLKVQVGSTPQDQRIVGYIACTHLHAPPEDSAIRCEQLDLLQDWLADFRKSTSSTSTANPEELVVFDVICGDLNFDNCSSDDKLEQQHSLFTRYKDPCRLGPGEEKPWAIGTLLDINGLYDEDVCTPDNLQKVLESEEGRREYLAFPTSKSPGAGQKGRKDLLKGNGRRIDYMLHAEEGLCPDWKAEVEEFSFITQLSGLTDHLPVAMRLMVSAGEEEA

SMILES	IC50 [3] [nM]	Stability [5] [%]	Stability [6] [%]	Stability [7] [%]	Drug uptake [8]	BPR [9] [%]	Stability [10] [%]	Ratio IC50 [1]	Ratio IC50 [2]	Ratio IC50 [4]	IC50 [11] [nM]
Oc1c(OC2CCCC2)cc(-c2nc(-c3ccccc3)c(-c3cccs3)[nH]2)cc1OC1CCCC1	120							> 5	> 5	> 5	
CC(C)Oc1cc(-c2nc(-c3ccccc3)c(-c3cccs3)[nH]2)cc(OC(C)C)c1O	40	> 95	4					> 5	> 5	> 5	
COc1cc(-c2nc(-c3cccs3)c(-c3cccs3)[nH]2)cc(OC)c1O								> 5	> 5	> 5	
COc1cc(-c2nccs2)cc(OC)c1O	20000							< 5	< 5	< 5	
COc1cc(-c2nc(C)c(-c3ccccc3)[nH]2)cc(OC)c1O			82	95				> 5	> 5	> 5	
COc1ccc(-c2nc(-c3cc(OC)c(O)c(OC)c3)[nH]c2-c2ccc(OC)cc2)cc1			73	75				> 5	> 5	> 5	
Oc1cccc(-c2nc(-c3ccccc3)c(-c3cccs3)[nH]2)c1	> 100000							> 5	> 5	> 5	
COc1cc(-c2ncc(-c3ccccc3)[nH]2)cc(OC)c1O								> 5	> 5	> 5	
CCc1nc(-c2cc(OC)c(O)c(OC)c2)[nH]c1CC	120		75	> 95				> 5	> 5	> 5	
COc1cc(-c2nc(-c3ccccc3)c(-c3cccs3)[nH]2)ccc1O								> 5	> 5	> 5	
COc1cc(-c2nc3c([nH]2)CCCC3)cc(OC)c1O	420							< 5	< 5	< 5	
CCCCc1[nH]c(-c2cc(OC)c(O)c(OC)c2)nc1C								> 5	> 5	> 5	
O=C(/C=C\c1ccc(/C=C\C(=O)Nc2ccc(C3=NCCN3)cc2)cc1)Nc1ccc(C2=NCCN2)cc1											1000
COc1cc(OC)cc(-c2nc(-c3ccccc3)c(-c3cccs3)[nH]2)c1								> 5	> 5	> 5	

Second part, led by results:

IC50 [3] [nM]	Stability [5] [%]	Stability [6] [%]	Stability [7] [%]	Drug uptake [8]	BPR [9] [%]	Stability [10] [%]	SMILES	Ratio IC50 [1]	Ratio IC50 [2]	Ratio IC50 [4]	IC50 [11] [nM]
220							COc1cc(-c2ncc(C)[nH]2)cc(OC)c1O	< 5	< 5	< 5	
420							COc1cc(-c2ncc[nH]2)cc(OC)c1O	> 5	> 5	> 5	
70		> 95	94				Oc1c(OCC(F)(F)F)cc(-c2nc(-c3ccccc3)c(-c3cccs3)[nH]2)cc1OCC(F)(F)F	> 5	> 5	> 5	
520							CC(C)(C)Oc1cc(-c2nc(-c3ccccc3)c(-c3cccs3)[nH]2)cc(OC(C)(C)C)c1O	> 5	> 5	> 5	
10		35					CCOc1cc(-c2nc(-c3ccccc3)c(-c3cccs3)[nH]2)cc(OCC)c1O	> 5	> 5	> 5	
40							COc1cc(-c2nc(-c3ccco3)c(-c3ccco3)[nH]2)cc(OC)c1O	> 5	> 5	> 5	
520							COc1cc(-c2nc(C)c(C)[nH]2)cc(OC)c1O	< 5	< 5	< 5	
> 100000							Oc1c(Cl)cc(-c2nc(-c3ccccc3)c(-c3cccs3)[nH]2)cc1Cl	> 5	> 5	> 5	
2100							Oc1ccc(-c2nc(-c3ccccc3)c(-c3cccs3)[nH]2)cc1	< 5	< 5	< 5	
				Active			COc1cc(-c2nc(C(C)C)c(C(C)C)[nH]2)cc(OC)c1O[C@@H]1O[C@H](C(=O)O)[C@@H](O)[C@H](O)[C@H]1O				
70		94	> 95				COc1cc(-c2nc(-c3ccccc3)c(C(C)C)[nH]2)cc(OC)c1O	> 5	> 5	> 5	
> 100000							COc1cc(C2=NCCN2)cc(OC)c1O	> 5	> 5	> 5	
70		> 95	> 95				COc1cc(-c2nc(-c3ccc(C)cc3)c(-c3ccc(C)cc3)[nH]2)cc(OC)c1O	> 5	> 5	> 5	
130							COc1cc(-c2nc(-c3ccc(C)cc3)c[nH]2)cc(OC)c1O	> 5	> 5	> 5	
> 100000							Oc1ccccc1-c1nc(-c2ccccc2)c(-c2cccs2)[nH]1	> 5	> 5	> 5	
		> 95	> 95				COc1cc(-c2nc(-c3ccccc3)c(-c3ccccc3)[nH]2)cc(OC)c1O	> 5	> 5	> 5	
	67	95	95		17	50	COc1cc(-c2nc(-c3cccs3)c(-c3ccccc3)[nH]2)cc(OC)c1O				
20		95	73				COc1cc(-c2nc(-c3cccs3)c(C)[nH]2)cc(OC)c1O	> 5	> 5	> 5	
> 100000							COc1cc(-c2nc(-c3ccccc3)c(-c3cccs3)[nH]2)cc(OC)c1OC	> 5	> 5	> 5	
